We go through one compound from ChEMBL document CHEMBL1138056, “Potent benzimidazole sulfonamide protein tyrosine phosphatase 1B inhibitors containing the heterocyclic (S)-isothiazolidinone phosphotyrosine mimetic” (J Med Chem, 2006).

The target in series [1] is T1, Tyrosine-protein phosphatase non-receptor type 1 (Homo sapiens, UniProt P18031).
T1 sequence (P18031 whole entry): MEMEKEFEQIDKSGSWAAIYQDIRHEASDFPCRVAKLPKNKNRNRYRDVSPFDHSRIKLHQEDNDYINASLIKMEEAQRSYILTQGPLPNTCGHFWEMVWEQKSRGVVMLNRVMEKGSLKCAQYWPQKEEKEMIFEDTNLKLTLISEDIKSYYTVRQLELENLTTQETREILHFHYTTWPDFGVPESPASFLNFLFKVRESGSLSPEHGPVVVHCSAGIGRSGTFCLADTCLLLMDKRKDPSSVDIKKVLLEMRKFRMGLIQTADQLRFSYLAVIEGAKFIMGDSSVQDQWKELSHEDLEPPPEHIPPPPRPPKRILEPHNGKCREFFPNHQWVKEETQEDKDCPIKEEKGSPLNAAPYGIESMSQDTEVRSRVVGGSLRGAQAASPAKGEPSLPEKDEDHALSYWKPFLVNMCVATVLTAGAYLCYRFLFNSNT
The experiment in a line: Inhibition of PTP1B by pNPP assay.

The target of series [2] is T2, Tyrosine-protein phosphatase non-receptor type 1 (Homo sapiens) (UniProt P18031).
T2 sequence (whole entry): T1 sequence (P18031 whole entry)
The experiment in a line: Increase in phosphorylation level of human insulin receptor transfected in HEK293 cells at 80 uM. The series is classed as functional, cell-based. The procedure, abridged: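 HEK293-MSR cells cotransfected with full-length human PTP1B and insulin receptor plasmids, attached 24 h, then treated 16 h in serum-free DMEM (0.4% DMSO final). Lysed on ice; IR phosphorylated at Y1162/Y1163 measured by ELISA and normalized to total protein (BCA). Expressed as fold shift; averages of triplicates from the same day.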

Series [3] is described as follows: Permeability across Caco-2 cell membrane. In kind it is ADME, cell-based. To be noted: human, read-out: permeability. In general terms: Caco-2 cells form a polarised layer with tight junctions and transporters.

In series [1], `O=C1CC(c2ccc(C[C@H](NS(=O)(=O)c3cccc(C(F)(F)F)c3)c3nc4cc(Cl)ccc4[nH]3)cc2F)S(=O)(=O)[N-]1.[Na+]` (stereo partly drawn) showed an IC50 of 0.01 µM. Moreover, the Activity in series [2] came out at 2.3. Also, the Papp in series [3] was determined as 0.3 ×10⁻⁶ cm/s.

In general, IC50 refers to the midpoint of a concentration-inhibition curve. Lower therefore signals greater potency in that assay.
